In ChEMBL document CHEMBL2380226, “Novel dual cyclooxygenase and lipoxygenase inhibitors targeting hyaluronan-CD44v6 pathway and inducing cytotoxicity in colon cancer cells” (Bioorg Med Chem, 2013):
Activity calls are given as the source filed them. The calls are words filed in the database; no cut-off is given here.

Tests used:
[1] = biological target: T1, Prostaglandin G/H synthase 1 (Ovis aries, UniProt P05979); assay: Inhibition of ram seminal vesicle COX-1 using arachidonic acid as substrate assessed as production of PGF2alpha by enzyme immunoassay in presence of stannous chloride
T1 sequence (P05979 whole entry): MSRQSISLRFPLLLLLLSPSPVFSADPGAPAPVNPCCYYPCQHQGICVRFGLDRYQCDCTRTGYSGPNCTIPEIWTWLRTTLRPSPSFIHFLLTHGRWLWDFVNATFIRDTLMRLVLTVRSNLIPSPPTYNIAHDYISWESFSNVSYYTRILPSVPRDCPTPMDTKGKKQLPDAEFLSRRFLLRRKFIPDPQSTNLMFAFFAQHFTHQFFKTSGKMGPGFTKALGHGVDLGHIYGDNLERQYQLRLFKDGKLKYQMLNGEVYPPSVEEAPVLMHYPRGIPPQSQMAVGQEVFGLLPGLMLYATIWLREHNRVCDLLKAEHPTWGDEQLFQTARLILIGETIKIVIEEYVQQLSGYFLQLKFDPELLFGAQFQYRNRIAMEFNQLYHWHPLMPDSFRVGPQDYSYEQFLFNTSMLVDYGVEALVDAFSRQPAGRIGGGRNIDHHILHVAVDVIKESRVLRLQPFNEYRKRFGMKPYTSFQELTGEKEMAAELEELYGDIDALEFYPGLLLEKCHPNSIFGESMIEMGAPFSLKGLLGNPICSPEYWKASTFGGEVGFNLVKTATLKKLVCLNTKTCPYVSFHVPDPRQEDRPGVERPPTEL
Summary of the method: (§1)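 PGH2 formed by the enzyme is reduced with stannous chloride to PGF, which is quantified by competitive EIA. PGs compete with a PG-acetylcholinesterase tracer for PG antiserum, and the complex is captured on an anti-rabbit antibody-coated well. Ellman's reagent is developed and absorbance is read at 405 nm. Percent inhibition is taken against control incubations, and IC50 comes from the concentration-inhibition curve.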

[2] = biological target: T2, Prostaglandin G/H synthase 2 (Ovis aries, UniProt P79208); assay: Inhibition of sheep placental COX-2 using arachidonic acid as substrate assessed as production of PGF2alpha by enzyme immunoassay in presence of stannous chloride; summary of the method: as §1
T2 sequence (P79208 whole entry): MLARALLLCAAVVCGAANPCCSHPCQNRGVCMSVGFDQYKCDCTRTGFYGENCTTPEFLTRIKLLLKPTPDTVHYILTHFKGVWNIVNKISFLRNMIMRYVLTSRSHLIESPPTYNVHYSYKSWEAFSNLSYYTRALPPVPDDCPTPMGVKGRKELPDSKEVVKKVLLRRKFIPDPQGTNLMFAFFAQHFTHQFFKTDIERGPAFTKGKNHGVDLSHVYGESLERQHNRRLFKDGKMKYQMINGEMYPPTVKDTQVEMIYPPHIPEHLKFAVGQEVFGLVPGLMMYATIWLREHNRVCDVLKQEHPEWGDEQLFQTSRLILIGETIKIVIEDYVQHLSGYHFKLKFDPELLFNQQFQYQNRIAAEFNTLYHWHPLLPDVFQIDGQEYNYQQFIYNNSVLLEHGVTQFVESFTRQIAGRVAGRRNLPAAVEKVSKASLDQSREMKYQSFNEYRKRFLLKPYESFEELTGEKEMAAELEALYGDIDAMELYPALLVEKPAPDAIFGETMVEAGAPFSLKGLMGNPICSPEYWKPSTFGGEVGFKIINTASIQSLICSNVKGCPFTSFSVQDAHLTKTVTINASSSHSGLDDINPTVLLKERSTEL

[3] = species: Ovis aries; assay: Selectivity ratio of IC50 for sheep placental COX-2 to IC50 for ram seminal vesicle COX-1; assay type: tissue-based
[4] = Inhibition of potato 5-LOX using arachidonic acid as substrate assessed as production of hydroperoxides after 5 mins […]; design: species or system Solanum tuberosum
Summary of the method: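 Potato 5-LOX was tested with a commercial lipoxygenase screening kit that measures hydroperoxides. Compounds were dissolved in minimal DMSO and diluted in the supplied buffer. The reaction was started with arachidonic acid and shaken for 5 min. Chromogen was added, shaken for 5 min, and absorbance read at 500 nm. Percent inhibition was taken against control, and IC50 was derived from the concentration-inhibition curve from duplicate determinations.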

[5] = Inhibition of hyaluronan-induced CD44 antigen variant exon 6 activity in human HCA-7 cells expressing Has2 assessed as decrease in cell survival after 18 hrs by MTS assay; assay type: cell-based; conditions: HCA-7, 18 h
Summary of the method: (§2)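 Cells were harvested, counted and seeded at 20 × 10^3 per well. After 18 h the medium was replaced with medium containing the agents. MTS/PMS reagent was freshly prepared at 2/0.92 mg/mL in DPBS and added in excess, then incubated at 5% CO2. Absorbance was read at 490 nm at 90 min, and cell-free blank absorbance was subtracted. IC50 is the concentration giving 50% inhibition of proliferation, reported as mean ± S.D. (three replicates of 4 independent analyses).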

[6] = tested on: HCA-7; assay: Cytotoxicity against human HCA-7 cells assessed as growth inhibition after 18 hrs by MTS assay; assay type: functional, cell-based; summary of the method: as §2
[7] = Inhibition of hyaluronan-induced CD44 antigen variant exon 6 activity in human HT-29 cells expressing Has2 assessed as decrease in cell survival after 18 hrs by MTS assay; assay type: cell-based; conditions: HT-29, 18 h; summary of the method: as §2
[8] = tested on: HT-29; assay: Inhibition of hyaluronan-induced CD44 antigen variant exon 6 activity in human HT29 cells assessed as decrease in 5-LOX expression at 10 uM; assay type: cell-based
[9] = Cytotoxicity against mouse APC10.1 cells assessed as decrease in cell survival after 18 hrs by MTS assay; assay type: functional, cell-based; summary of the method: as §2
[10] = tested on: HT-29; assay: Cytotoxicity against human HT-29 cells assessed as growth inhibition after 18 hrs by MTS assay; assay type: functional, cell-based; summary of the method: as §2
[11] = Inhibition of hyaluronan-induced CD44 antigen variant exon 6 activity in mouse APC10.1 cells expressing Has2 assessed as decrease in cell survival after 18 hrs by MTS assay; assay type: cell-based; summary of the method: as §2
[12] = tested on: HT-29; assay: Inhibition of hyaluronan-induced CD44 antigen variant exon 6 activity in human HT29 cells assessed as decrease in COX-2 expression at 10 uM; assay type: cell-based
[13] = Cytotoxicity against human HCA-7 cells assessed as decrease in cell survival after 18 hrs by MTS assay; assay type: functional, cell-based; conditions: HCA-7, 18 h; summary of the method: as §2
[14] = tested on: HT-29; assay: Cytotoxicity against human HT-29 cells assessed as decrease in cell survival after 18 hrs by MTS assay; assay type: functional, cell-based; conditions: HT-29, 18 h; summary of the method: as §2
[15] = species: Mus musculus; assay: Inhibition of hyaluronan-induced CD44 antigen variant exon 6 activity in mouse APC10.1 cells assessed as cell growth inhibition after 18 hrs by MTS assay; assay type: cell-based; summary of the method: as §2
[16] = tested on: HT-29; assay: Cytotoxicity against human HT-29 cells assessed as growth inhibition at 2 to 50 uM after 24 hrs by MTT assay; assay type: functional, cell-based
Summary of the method: (§3)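 Cells were treated for 24 h at four concentrations in triplicate. MTT (stock 5 mg/ml in PBS, pH 7.2, filtered) was then added and incubated for 4 h at 37°C. Formazan was solubilized with 10% SDS in 0.01 N HCl, and absorbance was read at 570 nm to give viability.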

[17] = species: Mus musculus; assay: Cytotoxicity against mouse APC10.1 cells expressing COX and LOX assessed as growth inhibition at 2 to 50 uM after 24 hrs by MTT assay; assay type: functional, cell-based; summary of the method: as §3
[18] = Cytotoxicity against rat IEC-6 cells assessed as growth inhibition at 2 to 50 uM after 24 hrs by MTT assay; assay type: cell-based; conditions: iec-6, 24 h; summary of the method: as §3
[19] = species: Mus musculus; assay: Inhibition of hyaluronan-induced CD44 antigen variant exon 6 activity in mouse APC10.1 cells assessed as cell growth inhibition at 2 to 50 uM after 24 hrs by MTT assay; assay type: cell-based; summary of the method: as §3
[20] = tested on: HCA-7; assay: Cytotoxicity against human HCA-7 cells assessed as growth inhibition at 2 to 50 uM after 24 hrs by MTT assay; assay type: functional, cell-based; summary of the method: as §3

## CC(C)(C)c1cc(/C=C2\SC(N)=NC2=O)cc(C(C)(C)C)c1O [DARBUFELONE]
[1]
  IC50: 35 µM
[2]
  IC50: 0.48 µM

## CC(C)(C)c1cc(/C=C2\SC(=N)NC2=O)cc(C(C)(C)C)c1O [DARBUFELONE]
[3]
  Ratio IC50: 0.014
[4]
  IC50: 0.77 µM

## CC(C)(C)C1=CC(=NNC(=O)c2ccccc2)C=C(C(C)(C)C)C1=O
[5]
  IC50: 26.4 µM
[6]
  growth inhibition (GI): Dose-dependent effect
[7]
  IC50: 38.5 µM
[8]
  inhibition: Active
[9]
  IC50: 20 µM
[1]
  IC50: 14 µM
[3]
  Ratio IC50: 0.68
[10]
  growth inhibition (GI): Dose-dependent effect
[11]
  IC50: 31 µM
[4]
  IC50: 5.1 µM
[12]
  inhibition: Active
[13]
  IC50: 12.5 µM
[14]
  IC50: 15 µM
[2]
  IC50: 9.5 µM
[15]
  growth inhibition (GI): Dose-dependent effect

## Cc1ccc(-c2cc(C(F)(F)F)nn2-c2ccc(S(N)(=O)=O)cc2)cc1 [CELECOXIB]
[5]
  IC50: 17.5 µM
[6]
  growth inhibition (GI): Dose-dependent effect
[7]
  IC50: 18.3 µM
[8]
  inhibition: Active
[9]
  IC50: 4.2 µM
[10]
  growth inhibition (GI): Dose-dependent effect
[11]
  IC50: 6 µM
[12]
  inhibition: Active
[13]
  IC50: 2 µM
[14]
  IC50: 3 µM
[15]
  growth inhibition (GI): Dose-dependent effect

## CC(C)(C)C1=CC(=NNC(=O)c2cccnc2)C=C(C(C)(C)C)C1=O
[5]
  IC50: 34.5 µM
[16]
  growth inhibition (GI): Active
[6]
  growth inhibition (GI): Dose-dependent effect
[7]
  IC50: 28.6 µM
[8]
  inhibition: Active
[9]
  IC50: 7.5 µM
[1]
  IC50: 48.6 µM
[3]
  Ratio IC50: 0.19
[10]
  growth inhibition (GI): Dose-dependent effect
[17]
  growth inhibition (GI): Active
[11]
  IC50: 12.2 µM
[18]
  Activity: Non-toxic
[19]
  growth inhibition (GI): Active
[20]
  growth inhibition (GI): Active
[12]
  inhibition: Active
[13]
  IC50: 6.5 µM
[14]
  IC50: 11 µM
[2]
  IC50: 9.3 µM
[15]
  growth inhibition (GI): Dose-dependent effect

## CC(C)(C)C1=CC(=NNC(=O)c2ccncc2)C=C(C(C)(C)C)C1=O
[5]
  IC50: 38.6 µM
[6]
  growth inhibition (GI): Dose-dependent effect
[7]
  IC50: 5.4 µM
[8]
  inhibition: Active
[9]
  IC50: 8.9 µM
[1]
  IC50: 55.7 µM
[3]
  Ratio IC50: 0.14
[10]
  growth inhibition (GI): Dose-dependent effect
[11]
  IC50: 18.3 µM
[4]
  IC50: 20 µM
[12]
  inhibition: Active
[13]
  IC50: 12 µM
[14]
  IC50: 15.2 µM
[2]
  IC50: 7.6 µM
[15]
  growth inhibition (GI): Dose-dependent effect
